In ChEMBL document CHEMBL2346505, “Pyranoflavones: a group of small-molecule probes for exploring the active site cavities of cytochrome P450 enzymes 1A1, 1A2, and 1B1” (J Med Chem, 2013):
pIC50, pKi: −log10 of the molar value.

How the values were obtained:
Assay type in all cases: ADME; call rule not given here
Cytochrome P450 1B1 = biological target: T1, Cytochrome P450 1B1 (Homo sapiens, UniProt Q16678); assay: Inhibition of CYP1B1 (unknown origin)-mediated deethylation of resorufin ethyl ether after 5 mins by spectrofluorimetric analysis
T1 sequence (Q16678 whole entry): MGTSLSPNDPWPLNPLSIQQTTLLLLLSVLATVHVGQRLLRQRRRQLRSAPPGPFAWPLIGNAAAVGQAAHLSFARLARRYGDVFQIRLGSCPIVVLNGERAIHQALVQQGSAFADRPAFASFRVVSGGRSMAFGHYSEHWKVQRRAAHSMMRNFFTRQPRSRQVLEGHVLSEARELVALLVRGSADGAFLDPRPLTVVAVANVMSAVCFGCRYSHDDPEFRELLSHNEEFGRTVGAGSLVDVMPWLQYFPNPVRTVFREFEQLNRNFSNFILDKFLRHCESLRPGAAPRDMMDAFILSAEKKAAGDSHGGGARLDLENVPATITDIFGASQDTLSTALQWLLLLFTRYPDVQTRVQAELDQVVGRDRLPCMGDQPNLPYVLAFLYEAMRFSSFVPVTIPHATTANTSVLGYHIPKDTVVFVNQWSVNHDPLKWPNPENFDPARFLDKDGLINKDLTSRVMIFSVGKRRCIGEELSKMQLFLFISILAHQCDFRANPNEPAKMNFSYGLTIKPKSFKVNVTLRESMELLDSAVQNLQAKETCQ
Summary of the method: (§1)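 Microsomal P450 (final 5 nM) in 0.1 M potassium phosphate pH 7.6 with MgCl2; resorufin ether or coumarin substrate final 5 μM from DMSO stock; inhibitor added in DMSO, DMSO alone for controls. Reaction started with NADPH regenerating system (NADP+, glucose 6-phosphate, G6P dehydrogenase) at 37 °C; product formation followed fluorimetrically as progress curves.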

Cytochrome P450 2A6 = biological target: T2, Cytochrome P450 2A6 (Homo sapiens, UniProt P11509); assay: Inhibition of CYP2A6 (unknown origin)-mediated coumarin 7-hydroxylation after 5 mins by spectrofluorimetric analysis; summary of the method: as §1
T2 sequence (P11509 whole entry): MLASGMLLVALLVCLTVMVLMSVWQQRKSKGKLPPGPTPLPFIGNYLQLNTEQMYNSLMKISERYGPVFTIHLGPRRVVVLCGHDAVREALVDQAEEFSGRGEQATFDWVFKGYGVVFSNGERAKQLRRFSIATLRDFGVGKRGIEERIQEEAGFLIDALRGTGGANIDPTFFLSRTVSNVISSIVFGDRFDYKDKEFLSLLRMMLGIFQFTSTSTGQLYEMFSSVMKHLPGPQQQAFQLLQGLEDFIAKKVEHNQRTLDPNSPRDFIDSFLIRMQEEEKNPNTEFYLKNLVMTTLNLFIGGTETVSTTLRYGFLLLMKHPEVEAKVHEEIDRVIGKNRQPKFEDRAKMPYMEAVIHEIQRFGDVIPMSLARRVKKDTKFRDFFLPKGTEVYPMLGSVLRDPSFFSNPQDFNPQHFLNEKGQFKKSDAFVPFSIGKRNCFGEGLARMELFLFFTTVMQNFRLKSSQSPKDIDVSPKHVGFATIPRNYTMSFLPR

Cytochrome P450 2B1 = biological target: T3, Cytochrome P450 2B1 (Rattus norvegicus, UniProt P00176); assay: Inhibition of CYP2B1 (unknown origin)-mediated depentylation of resorufin pentyl ether after 5 mins by spectrofluorimetric analysis; summary of the method: as §1
T3 sequence (P00176 whole entry): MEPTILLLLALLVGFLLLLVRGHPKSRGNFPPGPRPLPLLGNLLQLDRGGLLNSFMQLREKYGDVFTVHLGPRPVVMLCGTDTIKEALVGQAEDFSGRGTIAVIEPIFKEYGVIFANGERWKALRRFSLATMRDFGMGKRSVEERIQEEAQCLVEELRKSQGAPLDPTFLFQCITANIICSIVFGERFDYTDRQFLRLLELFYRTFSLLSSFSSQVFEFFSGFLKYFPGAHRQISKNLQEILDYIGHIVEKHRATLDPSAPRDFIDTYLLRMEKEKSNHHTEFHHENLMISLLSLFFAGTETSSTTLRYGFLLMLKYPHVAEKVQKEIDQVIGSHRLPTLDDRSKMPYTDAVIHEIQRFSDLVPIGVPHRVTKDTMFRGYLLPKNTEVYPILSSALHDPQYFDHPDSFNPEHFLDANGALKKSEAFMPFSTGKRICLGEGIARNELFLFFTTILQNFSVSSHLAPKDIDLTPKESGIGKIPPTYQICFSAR

Cytochrome P450 1A2 [1] = biological target: T4, Cytochrome P450 1A2 (Homo sapiens, UniProt P05177); assay: (§2) Irreversible inhibition of CYP1A2 (unknown origin)-mediated demethylation of resorufin methyl ether after 5 mins by spectrofluorimetric analysis
T4 sequence (P05177 whole entry): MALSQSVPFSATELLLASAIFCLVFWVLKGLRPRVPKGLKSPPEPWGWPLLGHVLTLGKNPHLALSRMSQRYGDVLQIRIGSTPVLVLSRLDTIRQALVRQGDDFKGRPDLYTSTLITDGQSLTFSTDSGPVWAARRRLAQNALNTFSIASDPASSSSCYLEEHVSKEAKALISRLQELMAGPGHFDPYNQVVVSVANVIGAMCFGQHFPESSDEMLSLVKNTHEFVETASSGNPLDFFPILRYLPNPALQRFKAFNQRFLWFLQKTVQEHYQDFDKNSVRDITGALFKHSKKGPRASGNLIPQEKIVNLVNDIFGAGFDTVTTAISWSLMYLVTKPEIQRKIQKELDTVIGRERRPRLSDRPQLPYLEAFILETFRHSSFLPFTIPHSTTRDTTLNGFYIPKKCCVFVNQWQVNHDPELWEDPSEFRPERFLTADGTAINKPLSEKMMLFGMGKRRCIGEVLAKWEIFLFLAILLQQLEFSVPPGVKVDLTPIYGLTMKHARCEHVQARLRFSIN

CYP1A2 = biological target: T5, CYP1A2 (Homo sapiens, UniProt P05177); assay: as §2; details: human, probe resorufin methyl ether
T5 sequence (P05177 whole entry): T4 sequence (P05177 whole entry)

CYP1A1 = biological target: T6, CYP1A1 (Homo sapiens, UniProt P04798); assay: (§3) Irreversible inhibition of CYP1A1 (unknown origin)-mediated deethylation of resorufin ethyl ether after 5 mins by spectrofluorimetric analysis; details: human, probe resorufin ethyl ether
T6 sequence (P04798 whole entry): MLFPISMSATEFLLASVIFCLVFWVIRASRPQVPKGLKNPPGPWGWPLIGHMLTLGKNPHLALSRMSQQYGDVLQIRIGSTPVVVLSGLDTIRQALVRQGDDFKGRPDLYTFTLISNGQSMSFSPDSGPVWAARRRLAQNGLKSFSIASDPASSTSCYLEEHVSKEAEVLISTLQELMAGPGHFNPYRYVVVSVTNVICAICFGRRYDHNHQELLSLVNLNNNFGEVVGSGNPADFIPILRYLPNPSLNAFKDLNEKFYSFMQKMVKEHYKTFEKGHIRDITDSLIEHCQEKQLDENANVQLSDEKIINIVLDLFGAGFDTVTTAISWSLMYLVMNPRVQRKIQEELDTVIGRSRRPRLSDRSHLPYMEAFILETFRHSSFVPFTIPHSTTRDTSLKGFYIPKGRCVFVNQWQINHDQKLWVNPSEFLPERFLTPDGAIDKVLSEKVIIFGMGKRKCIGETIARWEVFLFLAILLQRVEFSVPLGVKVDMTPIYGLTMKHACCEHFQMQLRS

Cytochrome P450 1A1 [2] = biological target: T7, Cytochrome P450 1A1 (Homo sapiens, UniProt P04798); assay: as §3
T7 sequence (P04798 whole entry): T6 sequence (P04798 whole entry)

Cytochrome P450 1A1 [3] = biological target: T7, Cytochrome P450 1A1; assay: Inhibition of CYP1A1 (unknown origin)-mediated deethylation of resorufin ethyl ether after 5 mins by spectrofluorimetric analysis; summary of the method: as §1
CYP1A2 / CYP1A1 = assay: Selectivity ratio of IC50 for CYP1A2 (unknown origin) to IC50 for CYP1A1 (unknown origin); details: human; read-out: Ratio IC50
Cytochrome P450 1A2 [4] = biological target: T4, Cytochrome P450 1A2; assay: Inhibition of CYP1A2 (unknown origin)-mediated demethylation of resorufin methyl ether after 5 mins by spectrofluorimetric analysis; summary of the method: as §1
Cytochrome P450 1A1 [5] = biological target: T7, Cytochrome P450 1A1; assay: Inhibition of CYP1A1 (unknown origin)-mediated deethylation of resorufin ethyl ether at 0.1 uM after 5 mins by spectrofluorimetric analysis
Summary of the method: (§4)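 Fluorimetric dealkylation of resorufin ether (ethyl for 1A1/1B1, methyl for 1A2) by microsomal P450 (final 5 nM), substrate final 5 μM, in 0.1 M potassium phosphate pH 7.6 with MgCl2 at 37 °C. Reaction started with NADPH regenerating system. Test compound at 0.1 μM in DMSO; activity compared with DMSO-only control.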

CYP1B1 over CYP1A1 = assay: Selectivity ratio for CYP1B1 (unknown origin) over CYP1A1 (unknown origin); details: human
Summary of the method: (§5)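 Ratio of IC50 values from fluorimetric dealkylation assays: resorufin ethyl ether deethylation (1A1, 1B1), resorufin methyl ether demethylation (1A2). Microsomal P450 5 nM final, substrate 5 μM final, 0.1 M potassium phosphate pH 7.6 with MgCl2, NADPH-regenerating system, 37 °C. Inhibitor 0.1–100 μM in DMSO. IC50s from progress curves, three independent experiments.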

CYP1B1 over CYP1A2 = assay: Selectivity ratio for CYP1B1 (unknown origin) over CYP1A2 (unknown origin); details: human; summary of the method: as §5
CYP1B1 = biological target: T8, CYP1B1 (Homo sapiens, UniProt Q16678); assay: Inhibition of CYP1B1 (unknown origin) dealkylation activity at 0.1 uM after 5 mins by spectrofluorimetric analysis relative to control; summary of the method: as §4
T8 sequence (Q16678 whole entry): T1 sequence (Q16678 whole entry)

Cytochrome P450 1A2 [6] = biological target: T4, Cytochrome P450 1A2; assay: Inhibition of CYP1A2 (unknown origin)-mediated demethylation of resorufin methyl ether at 0.1 uM after 5 mins by spectrofluorimetric analysis; summary of the method: as §4

SMILES | inhibition (INH) (Cytochrome P450 1B1) | pIC50 (Cytochrome P450 2A6) | pIC50 (Cytochrome P450 2B1) | pIC50 (Cytochrome P450 1A1 [3]) | pIC50 (Cytochrome P450 1A2 [4]) | other results
O=c1cc(-c2ccc3c(c2)OCC=C3)oc2cccc(O)c12 | Active | < 4.60 | < 4.60 |  |  | 
C#CCOc1cccc(-c2cc(=O)c3c(O)cccc3o2)c1 | Active | < 4.60 | 5.39 |  |  | pKi (Cytochrome P450 1A2 [1]): 7.15; kinact at 5 min (CYP1A2): 0.000367 s⁻¹; kinact at 5 min (CYP1A1): 0.00317 s⁻¹; pKi (Cytochrome P450 1A1 [2]): 6.89
O=c1cc(-c2ccccc2)oc2c3c(cc(O)c12)OCC=C3 | Active | < 4.60 | < 4.60 | 6.96 |  | 
O=c1cc(-c2cccc3c2C=CCO3)oc2cccc(O)c12 | Active | < 4.60 | < 4.60 |  |  | 
O=c1cc(-c2ccccc2)oc2ccc3ccccc3c12 [BETA-NAPHTHOFLAVONE] | Active | < 4.60 | < 4.60 | 7.27 | 6.33 | selectivity ratio (CYP1A2 / CYP1A1): 5
O=c1cc(-c2ccc3c(c2)C=CCO3)oc2ccccc12 | Active | < 4.60 | 5.18 |  |  | 
O=c1cc(-c2ccccc2)oc2ccc3c(c12)OCC=C3 | Active | < 4.60 | < 4.60 | 6.49 | 5.95 | selectivity ratio (CYP1A2 / CYP1A1): 3.5
C#CCOc1ccc(-c2cc(=O)c3c(O)cccc3o2)cc1 | Active | < 4.60 | < 4.60 |  | < 4.70 | inhibition (INH) (Cytochrome P450 1A1 [5]): Not Active; selectivity ratio (CYP1B1 over CYP1A1): 100; selectivity ratio (CYP1B1 over CYP1A2): > 250; inhibition at 5 min, 0.1 µM (CYP1B1): 50%; inhibition (INH) (Cytochrome P450 1A2 [6]): Not Active
O=c1cc(-c2ccc3c(c2)C=CCO3)oc2cccc(O)c12 | Active | < 4.60 | < 4.60 |  |  | 
C#CCOc1cc(O)c2c(=O)cc(-c3ccccc3)oc2c1 | Active | < 4.60 | < 4.60 | 6.46 | 7.05 | 
O=c1cc(-c2ccccc2)oc2cc3c(c(O)c12)C=CCO3 | Active | < 4.60 | < 4.60 |  |  | 
O=c1cc(-c2cccc3c2C=CCO3)oc2ccccc12 [2'H,4H-[2,5'-BICHROMEN]-4-ONE] | Active | < 4.60 | 5.15 |  |  | 
O=c1cc(-c2ccccc2)oc2cc(O)cc(O)c12 [CHRYSIN] | Active | < 4.60 | < 4.60 |  |  | 
O=c1cc(-c2ccccc2)oc2ccc3c(c12)C=CCO3 | Active | < 4.60 | < 4.60 | 6.82 | 6.12 | selectivity ratio (CYP1A2 / CYP1A1): 5
O=c1cc(-c2cccc3c2OCC=C3)oc2ccccc12 [2'H,4H-[2,8'-BICHROMEN]-4-ONE] | Active | < 4.60 | 5.20 |  |  | 
C#CCOc1ccc(-c2cc(=O)c3c(ccc4ccccc43)o2)cc1 |  |  |  | 7.39 | 6.22 | selectivity ratio (CYP1A2 / CYP1A1): 5
O=c1cc(-c2ccccc2)oc2c3c(ccc12)OCC=C3 | Active | < 4.60 | < 4.60 | 6.57 |  | 
O=c1cc(-c2ccccc2)oc2c1ccc1ccccc12 [ALPHA-NAPHTHOFLAVONE] | Active | < 4.60 | 4.89 | 7.37 |  | 
